# Sampled rows, rich in hits. Any-hit rate of the full collection: about 4.8%.
# Beta apoptosis: inhibitors of cytokine-induced beta cell apoptosis, primary screen, luminescence | INS-1E cytokine-induced death, ATP luminescence, 48 h; percent of positive-control rescue, neutral wells zero | protection from apoptosis, % (concentration not given with the values) | hit rate 0.8% among 300,000;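 active = Every replicate reaches about 75%, or at least half do and their mean reaches it too, limit read from the data; inconclusive = At least half of replicates reach the limit but their mean does not; inactive = Under half of replicates reach the limit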;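 also: higher means more ATP so stronger rescue from cytokine killing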
# T cruzi inh: inhibitors of intracellular T. cruzi growth, primary screen, luminescence, NIH3T3 host cells. T. cruzi beta-gal in NIH3T3, 90 h. AID 1885, 2009. inhibition, % (concentration not given with the values). hit rate 1.4% among 300,000;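 active = mean inhibition across valid replicates above about 55%, limit read from the data; inconclusive = mean below that limit but half or more replicates reach it; inactive = mean below it, under half of replicates reach it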;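 also: signal also drops with host cell toxicity which is not excluded here; higher percent means less beta-gal luminescence so fewer parasites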
#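 Assay system: NIH/3T3 host cells with β-galactosidase reporter T. cruzi; input: 5,000 host fibroblasts per well; compound: single 50 nL compound addition per well in DMSO; timing: ≥90 h infection period, 3 h prior cell attachment; measured by: GalScreen β-gal luminescence, detergent lysis, 60 min; evaluation: percent inhibition of parasite-derived β-gal signal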
# CSC inhib: cancer stem cell viability inhibitors, primary screen, luminescence | hit rate 1.1% among 300,000 | inhibition, % at 7.5 µM | cancer stem cell-like cells viability; in the data active = inhibition above about 75%; inconclusive = no clear call, values can overlap the other calls; tested in HMLE shEcad cells
# WT yeast gro inh: growth inhibition of WT strain, primary screen, mitochondrial fusion inhibitor project, WT and mutant strains, chemical genetic; mitochondrial fusion phenotypic screen; inhibition, % at 10 µM; hit rate 2.1% among 190,000; AID 1362, 2008; in the data active = inhibition above about 58%; tested in S. cerevisiae
# Mot1-301 SUMO: yeast Mot1-301 growth rescue at high temperature, primary screen, SUMOylation pathway inhibitor project, S. cerevisiae, ATP luminescence, 38.5C. S. cerevisiae Mot1-301 growth rescue; percent above DMSO median, 100 means doubled. growth rescue, % at 18.8 µM. hit rate 1% among 320,000. AID 2716, 2010;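 active = every valid replicate shows activation above 250% relative to neutral control wells; inactive = the rest, any valid replicate at or below 250%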
# Efflux pump inh: inhibitors of Candida efflux pumps in yeast, primary screen, S. cerevisiae, Nile Red, multiplex; inhibition, % at 10 µM; S. cerevisiae Candida pump triplex; AID 485275, 2010; hit rate 0.44% among 330,000;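 active = plate passing quality check with inhibition over a set limit, or well fluorescence over plate mean plus 4 SD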;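 also: Nile Red retained in pooled yeast measured as flow cytometry median fluorescence; higher means more Nile Red kept so more efflux inhibition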
# Hits are given with their value; – = inactive; ? = inconclusive; · = not tested or not shown; + = active, no number; ! = not active in a repeat.
SMILES,Beta apoptosis,T cruzi inh,CSC inhib,WT yeast gro inh,Mot1-301 SUMO,Efflux pump inh
Cc1ccc(Nc2nc(-c3ccccc3)cs2)nc1,·,–,·,·,–,–
CC(=O)NCCCNS(=O)(=O)c1ccc(C)cc1,–,–,–,–,–,–
Cc1ccc(N2CCN(S(=O)(=O)c3c(C)nc4scc(C)n4c3=O)CC2)c(C)c1,–,–,–,·,–,–
O=C(Nc1ccc(Br)cc1)c1cc([N+](=O)[O-])cc([N+](=O)[O-])c1,–,71,–,·,–,–
O=C(O)CSc1cc(NS(=O)(=O)c2cccc([N+](=O)[O-])c2)c2ccccc2c1O,·,–,·,·,·,·
Oc1ccc(Nc2nc3ccccc3nc2Nc2ccc(O)cc2)cc1,·,71,78,–,–,–
Clc1ccc(CSc2nnc(-c3ccncc3)o2)c(Cl)c1,–,–,–,76.5,–,–
COc1cc(CNn2cn[nH]c2=S)cc(Cl)c1OCc1ccc(F)cc1,–,–,–,66,–,–
CN1CCN(c2oc(COc3ccc(-c4ccccc4)cc3)nc2C#N)CC1,–,77,–,–,563,–
COc1ccc(C(=O)NC(CC(=O)O)c2cc([N+](=O)[O-])ccc2Cl)cc1 (stereo unspecified),–,–,–,–,–,–
Cc1ccc(/C=C2\SC(=S)N(CC3CCCO3)C2=O)o1 (stereo unspecified),–,–,–,·,–,–
COc1ccc(CCC(C)NCC2CCCCC2)cc1 (stereo unspecified),–,–,92.6,–,–,–
O=C(N/N=C/C=C/c1ccccc1)C1CC1c1ccccc1 (stereo unspecified),–,–,–,63.7,–,–
O=[N+]([O-])c1ccc2nc(CCCc3nc4ccc([N+](=O)[O-])cc4[nH]3)[nH]c2c1,–,–,–,–,–,–
Cc1ccccc1OCC(O)CNC1CCC(NCC(O)COc2ccccc2C)CC1 (stereo unspecified),113,–,109,·,–,–
CC(C)NC(=O)c1sc2nc3c(c(-c4cccs4)c2c1N)CN(C)CC3,–,56,–,–,–,–
COc1ccccc1CC(=O)O/N=C(\N)c1ccccn1,–,–,–,·,–,–
Cc1ccccc1Cn1c(O)c(N=NC(=S)Nc2ccccc2F)c2ccccc21,–,–,–,–,·,–
Cc1cccc(C)c1NC(=S)N(Cc1ccccc1)Cc1cccnc1,–,79,–,–,–,–
O=C(COc1ccccc1)Nc1c2c(nn1-c1ccc(F)cc1)CS(=O)(=O)C2,·,–,–,·,–,–
Cc1oc(/N=C/c2ccccc2)c(C#N)c1C,165,–,99,·,–,–
COc1ccc(S(=O)(=O)N2CCCCCC2)cc1C(=O)N(C)Cc1ccc(OC)c(OC)c1OC,–,–,–,·,–,–
O=C(NC1CCN(C(=S)Nc2ccc(F)cc2)CC1)c1ccco1,–,–,–,·,–,–
CN(C)CCCN(C(=O)c1ccc(N2C(=O)CCC2=O)cc1)c1nc2c(F)cccc2s1,–,57,–,–,–,–
Cc1ccc(NC(=O)CCC(=O)N/N=C/c2ccc([N+](=O)[O-])o2)cc1C,?,60.6,–,·,–,–
SMILES,Beta apoptosis,T cruzi inh,CSC inhib,WT yeast gro inh,Mot1-301 SUMO,Efflux pump inh
O=C1c2ccccc2CCC12N=NCC2c1ccc(Cl)cc1 (stereo unspecified),–,–,–,–,–,–
CN1N=C(c2ccc(Cl)cc2)CC(c2ccc(Cl)cc2)C1=O (stereo unspecified),–,–,–,65,–,–
Fc1ccc(N2CCN(Cc3c[nH]c4ccccc34)CC2)cc1,91,73,–,·,–,–
COc1cccc(C2C(C(=O)c3ccco3)=C(O)C(=O)N2CCN(C)C)c1OC (stereo unspecified),·,–,–,–,470,–
COC(=O)C1=C(CS(=O)(=O)c2cc(Cl)ccc2OC)NC(=O)NC1c1ccc(O)c(OC)c1 (stereo unspecified),–,–,–,·,–,–
CC(=O)c1cccc(N2C(=NC(=O)C3CC3)SC3CS(=O)(=O)CC32)c1 (stereo unspecified),–,–,–,·,–,–
Cc1ccc(CN2CCN(CC(=O)N=Nc3c(O)[nH]c4ccccc34)CC2)cc1,–,58,–,–,–,–
COc1ccc(Cl)cc1/C=C1/C(=O)ON=C1C,·,–,·,·,–,–
COc1ccc(OCCCn2cc(/C=C3/C(=N)N4C=C(C)SC4=NC3=O)c3ccccc32)cc1,–,–,–,–,–,–
Cc1oc(-c2ccc3ccccc3c2)nc1CN(C)C(C)c1ccncn1 (stereo unspecified),–,–,–,–,–,–
O=C1c2ccccc2CCC12N=NCC2c1ccc(Br)cc1 (stereo unspecified),–,–,–,68,–,–
O=C(N/N=C/C=C/c1ccccc1)c1n[nH]c2c1CCC2,–,–,77.1,–,–,–
O=C(Nc1ccn(Cc2c(F)c(F)cc(F)c2F)n1)c1ccc(COc2ccc(Cl)cc2Cl)o1,–,–,–,–,–,–
CC(NCc1ccncc1)C12CC3CC(CC(C3)C1)C2 (stereo unspecified),–,63,–,–,–,–
CCc1nnc2n1N=C(c1ccccc1)CS2,–,–,–,·,–,–
C[C@H](NC(=O)Cc1cccc2ccccc12)C(=O)N1CCOCC1,–,·,–,·,–,–
Cc1cc(C)n(-c2ccc(NC(=O)C3CCCCN3C(=O)c3cc(C)oc3C)cc2)n1 (stereo unspecified),–,–,–,·,–,–
CC1CCCN(C(=O)Cc2cn(Cc3cccc(Cl)c3)c3ccccc23)C1 (stereo unspecified),–,54.5,–,72.6,–,–
O=S(=O)(c1ccc(Cl)nc1)N1CCCCC1,–,–,–,·,–,–
Cc1ccc(Sc2cc(C)nc(-c3ccccn3)n2)cc1,86.7,–,–,·,–,–
COc1ccc(S(=O)(=O)Nc2ccc(CC#N)cc2)cc1,–,·,–,–,–,–
COc1ccc(/C=c2\sc3nc(=O)c(C)nn3c2=O)c(OC)c1,–,–,–,–,–,–
COC(=O)c1c(NC(=S)NN2CCN(C)CC2)sc2c1CCC(C)C2 (stereo unspecified),–,–,104,–,–,–
O=C(/C=C/c1ccccc1)NNc1ccc(Cl)cc1,–,–,96.2,–,–,–
CCCCC(=O)N(Cc1nc2sc(C)c(C)c2c(=O)[nH]1)C1CCCC1,–,–,–,–,+,–
CCCC(=O)NC(Nc1cccc(C(F)(F)F)c1)C(Cl)(Cl)Cl (stereo unspecified),–,–,–,–,–,–
